Compound activity: PubChem, several laboratories
ABCB6 inh 2 – inhibitors of human ABC transporter ABCB6; K562-ABCB6 porphyrin accumulation, flow cytometry, 1 h; stronger effect = lower value; fluorescence ratio to DMSO, % at 10 µM; 360,000 compounds, 0.19% hits;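 active means fluorescence ratio to DMSO below 75%, the collection mean minus 3 SD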;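 further: signal is porphyrin accumulated inside mitochondria; 100% equals median channel fluorescence of DMSO control wells; lower ratio means ABCB6 inhibition with less porphyrin fluorescence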
Target sequence (Q9NP58 whole entry, looked up): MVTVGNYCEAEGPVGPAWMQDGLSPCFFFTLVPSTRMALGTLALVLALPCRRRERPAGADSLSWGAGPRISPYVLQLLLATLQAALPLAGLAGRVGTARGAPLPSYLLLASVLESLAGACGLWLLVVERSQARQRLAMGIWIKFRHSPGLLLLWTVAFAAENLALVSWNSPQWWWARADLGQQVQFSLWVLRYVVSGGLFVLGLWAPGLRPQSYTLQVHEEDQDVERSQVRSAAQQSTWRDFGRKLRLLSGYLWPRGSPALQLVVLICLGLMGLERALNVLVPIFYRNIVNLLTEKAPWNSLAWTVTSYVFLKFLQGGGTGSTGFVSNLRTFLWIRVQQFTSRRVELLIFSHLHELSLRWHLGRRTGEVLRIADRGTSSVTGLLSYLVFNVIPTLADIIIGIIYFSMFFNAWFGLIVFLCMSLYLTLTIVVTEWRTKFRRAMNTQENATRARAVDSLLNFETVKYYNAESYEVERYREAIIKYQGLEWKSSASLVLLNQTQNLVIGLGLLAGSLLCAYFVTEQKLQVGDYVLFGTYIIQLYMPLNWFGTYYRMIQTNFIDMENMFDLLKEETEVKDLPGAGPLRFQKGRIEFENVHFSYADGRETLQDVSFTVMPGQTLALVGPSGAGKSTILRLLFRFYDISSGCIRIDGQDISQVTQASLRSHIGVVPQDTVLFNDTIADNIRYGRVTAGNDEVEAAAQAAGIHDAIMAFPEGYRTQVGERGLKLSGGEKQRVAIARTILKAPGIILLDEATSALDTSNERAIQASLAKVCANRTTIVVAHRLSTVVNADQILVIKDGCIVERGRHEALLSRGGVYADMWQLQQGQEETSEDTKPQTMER
Dynein cargo inh – blocks dynein driven cargo transport along microtubules. 3617.4 mouse cells, GR-EGFP nuclear translocation imaging; test concentration mostly 20 µM; stimulated with dexamethasone, 1 µM; stronger effect = lower value. z-score, hits read low. 220,000 compounds, 0.47% hits. AID 1381;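 active means plate z-score of nuclear minus cytoplasmic receptor signal below a set negative limit, without overly bright fluorescence or cell loss, cut at about -3.5 in these data, passing the limit was not always enough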;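 further: z-score of nuclear minus cytoplasmic ring GR-EGFP intensity difference per well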
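Buffer or medium: tetracycline-free induction medium containing charcoal-stripped FBS / Reagent: dexamethasone agonist, 1.0 µM final, for 30 min / Technique: automated 10x imaging of fixed Hoechst-stained cells / Times: induction 48 h, compound 1 h, agonist 30 min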
pCIP destab – lowers stability of the mouse p/CIP coactivator protein. Q05BA5. F442A p/CIP-EGFP cells, EGFP fluorescence, 16 h. decrease of EGFP signal, % at 10 µM. 290,000 compounds, 0.01% hits. AID 1984;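 active means EGFP signal decrease of at least 30% at 10 µM or well 3 SD below plate mean, unless failing retest; inactive means the rest, including hits failing retest or dose response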
KCC2 mod – modulates chloride dependent transport by human KCC2. Q9H2X9. KCC2 cells, thallium flux FluoZin-2 fluorescence. B-score of Tl+ flux slope (higher = more flux/activation; lower = inhibition) at 10 µM. 190,000 compounds, 2.2% hits. AID 1456;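 active means thallium flux slope and its plate-corrected score both differing from the plate sample mean at a set confidence after two filtering rounds, in either direction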;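 further: slope of fluorescence scaled to starting intensity during 10 to 20 s after thallium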
V-ATPase pHluor – yeast V-ATPase proton transport regulation by pHLuorin; 350,000 compounds, 0.37% hits; response, % at 10 µM; S. cerevisiae, pHLuorin cytosolic pH fluorescence; in the data active means response mostly above about 7.3%, no sharp cut-off; inactive means mostly below about 5.4%; further: actives read high
V-ATPase pH SP – yeast V-ATPase proton transport regulation. response, % at 10 µM. 980 compounds, 2% hits. S. cerevisiae pHLuorin cytosolic pH. shares compounds with V-ATPase pHluor; in the data active means response above about 24%;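 further: plate controls were vehicle wells for no effect and positive control wells for full effect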
* marks the source's active call; other numbers are inactive results; . = no result shown. Only a selection was taken, and hits are over-represented in it overall.

SMILES	ABCB6 inh 2	Dynein cargo inh	pCIP destab	KCC2 mod	V-ATPase pHluor	V-ATPase pH SP
O=C(NCCS(=O)(=O)NC1CCCCC1)c1ccc2c(c1)OCO2	100	.	.	.	7.1*	-2
COc1ccc(NC(=S)N2CCN(C/C=C/c3ccccc3)CC2)c(OC)c1	101	-0.26	0	0.4	12*	-1
O=C(O)CCC(=O)Nc1nnc(C(F)(F)F)s1	99	-0.75	7	-0.064	1	.
C[C@H](CO)N1C[C@H](C)[C@@H](CN(C)S(=O)(=O)c2ccc(C#N)cc2)OCc2cnnn2CCCC1=O	113	.	.	.	4.1*	2
COc1cccc(C2C(C(=O)c3cc4ccccc4o3)=C(O)C(=O)N2CCN(C)C)c1OC (stereo not given)	108	-0.64	.	1.2	13*	1
CC(=O)c1cccc(NC(=O)COC(=O)Cn2cnc3ccccc32)c1	94	.	.	.	-2	.
O=C(Cc1ccc(NC(=O)C2CCN(C(=O)C3CCCC3)CC2)cc1)Nc1ccc(C(=O)N2CCOCC2)cc1	87	.	.	.	-5	.
CC1CCCCC1NC(=S)NC(=O)c1ccccc1Cl (stereo not given)	93	.	.	.	1	.
Nc1cnn(C2OC(CO)C(O)C2O)c(=O)n1 (stereo not given)	102	-0.038	31	-0.052	7.8*	3
Cc1ccc(-c2nn3nnnc3c3ccccc23)cc1C	101	0.2	1	-0.42	7.7*	-2
COc1ccc(O)c(CN2CCC(n3nccc3NC(=O)c3ccccc3Cl)CC2)c1	94	.	-10	.	9.2*	2
COc1ccc(N2C[C@H](CSC)[C@@H](CC(=O)Nc3ccccc3)C2=O)cc1	96	.	.	.	7.0*	-1
Clc1ccc(-c2nnnn2-c2ccc(Cl)cc2)cc1	98	-0.5	-9	-0.22	0	.
COC(=O)CN1C(C)=Nc2ccc(C)cc2C1c1ccccc1 (stereo not given)	100	-0.047	-9	0.12	-3	.
COC(=O)NNC(=O)COc1ccc2ccccc2c1Br	100	0.38	-6	-2.5	1	.
CCc1nn(C(C)C(=O)N(C)Cc2ccccc2)c(=O)c2cc3occc3n12 (stereo not given)	94	.	-6	.	12*	-1
C=CCN(C(=O)CNS(=O)(=O)c1ccccc1)C(C(=O)NCCOC)c1ccncc1 (stereo not given)	103	0.96	-4	.	22*	-6
COc1ccc(Nc2ccccc2NC(=O)c2ccccc2Br)cc1	118	.	-10	.	-2	.
CCOc1ccc2nc(N3CCC(C(=O)N4CCN(C(=O)c5ccco5)CC4)CC3)sc2c1	99	-0.29	-32	-0.2	12*	4
CC(=O)Nc1ccc2c(CSc3nnc(N)s3)cc(=O)oc2c1	89	2.1	-19	0.15	1	.
COC(=O)c1ccc(C2NC(=S)N(c3ccccc3)C(C)=C2C(=O)Nc2ccccc2OC)cc1 (stereo not given)	93	1.8	1	-1.1	11*	4
COc1ccc(N=C2S/C(=C\c3ccc(OCC(=O)O)cc3)C(=O)N2CCc2c[nH]c3ccccc23)cc1	92	1.2	-1	-0.56	0	.
Cc1n[nH]c(C)c1CS(=O)(=O)c1ccccc1	94	2.1	9	1.7	7.3*	1
COc1ccc(C(=O)NCCCc2ccccc2)cc1	104	.	.	.	-2	.
C=CCc1cccc(CNc2c(C)cc(C)cc2C)c1O	97	-0.11	-1	0.48	-2	.
SMILES	ABCB6 inh 2	Dynein cargo inh	pCIP destab	KCC2 mod	V-ATPase pHluor	V-ATPase pH SP
S=C(NCCCc1ccccc1)Nc1ccccc1	93	.	-7	.	-2	.
COc1cc([N+](=O)[O-])ccc1NC(=O)C[n+]1ccccc1C	102	2.2	-5	.	-4	.
O=C(O)c1ccc(CS(=O)(=O)Cc2ccccc2F)o1	96	0.22	-17	1.1	9.0*	0
O=C1N[C@@H](Cc2c[nH]c3ccccc23)COC(=O)[C@@H](Cc2ccc(F)cc2)CC/C=C/C[C@@H]1CC(=O)N(CCO)Cc1ccccc1	86	.	.	.	-1	.
CC(=O)c1nn(-c2cccc(C)c2)cc1C(=O)c1cccc(Br)c1	97	.	.	.	5.5*	1
C/C(=C/c1ccccc1)C(=O)N1CCC(C)CC1	102	.	-11	.	11*	-2
CCCC[C@@H]1CNCCN1CC1(c2ccccc2)CC1	100	.	.	.	-3	.
O=c1nc(-c2ccccc2)c2ccccc2[nH]1	88	0.033	-7	-0.46	7	.
CC(=O)Nc1ccc(OCC(O)CN2C(C)(C)CC(O)CC2(C)C)cc1 (stereo not given)	98	-0.81	-5	0.0044	-1	.
